# Experiments:
# V1372A mutant strain = type: cell-based, yeast; settings: liquid YPD, 30 °C, n = 3
# M1373A mutant strain = assay: Relative drug resistance in liquid YPD culture; type: cell-based, yeast; settings: compared with ΔPdr5 control strain
# I685A mutant strain = type: cell-based, yeast; settings: liquid YPD, 30 °C, n = 3
# Pdr5 WT = Pdr5 WT (Saccharomyces cerevisiae, UniProt P33302); assay: Inhibition of Pdr5 ATPase activity in purified PM vesicles; type: biochemical, yeast
# Pdr5 G1371A = Pdr5 G1371A (Saccharomyces cerevisiae, UniProt P33302, G1371A); assay: as above; type: biochemical, yeast; settings: relative to WT
# Pdr5 G1371A, sequence (P33302 whole entry G1371A): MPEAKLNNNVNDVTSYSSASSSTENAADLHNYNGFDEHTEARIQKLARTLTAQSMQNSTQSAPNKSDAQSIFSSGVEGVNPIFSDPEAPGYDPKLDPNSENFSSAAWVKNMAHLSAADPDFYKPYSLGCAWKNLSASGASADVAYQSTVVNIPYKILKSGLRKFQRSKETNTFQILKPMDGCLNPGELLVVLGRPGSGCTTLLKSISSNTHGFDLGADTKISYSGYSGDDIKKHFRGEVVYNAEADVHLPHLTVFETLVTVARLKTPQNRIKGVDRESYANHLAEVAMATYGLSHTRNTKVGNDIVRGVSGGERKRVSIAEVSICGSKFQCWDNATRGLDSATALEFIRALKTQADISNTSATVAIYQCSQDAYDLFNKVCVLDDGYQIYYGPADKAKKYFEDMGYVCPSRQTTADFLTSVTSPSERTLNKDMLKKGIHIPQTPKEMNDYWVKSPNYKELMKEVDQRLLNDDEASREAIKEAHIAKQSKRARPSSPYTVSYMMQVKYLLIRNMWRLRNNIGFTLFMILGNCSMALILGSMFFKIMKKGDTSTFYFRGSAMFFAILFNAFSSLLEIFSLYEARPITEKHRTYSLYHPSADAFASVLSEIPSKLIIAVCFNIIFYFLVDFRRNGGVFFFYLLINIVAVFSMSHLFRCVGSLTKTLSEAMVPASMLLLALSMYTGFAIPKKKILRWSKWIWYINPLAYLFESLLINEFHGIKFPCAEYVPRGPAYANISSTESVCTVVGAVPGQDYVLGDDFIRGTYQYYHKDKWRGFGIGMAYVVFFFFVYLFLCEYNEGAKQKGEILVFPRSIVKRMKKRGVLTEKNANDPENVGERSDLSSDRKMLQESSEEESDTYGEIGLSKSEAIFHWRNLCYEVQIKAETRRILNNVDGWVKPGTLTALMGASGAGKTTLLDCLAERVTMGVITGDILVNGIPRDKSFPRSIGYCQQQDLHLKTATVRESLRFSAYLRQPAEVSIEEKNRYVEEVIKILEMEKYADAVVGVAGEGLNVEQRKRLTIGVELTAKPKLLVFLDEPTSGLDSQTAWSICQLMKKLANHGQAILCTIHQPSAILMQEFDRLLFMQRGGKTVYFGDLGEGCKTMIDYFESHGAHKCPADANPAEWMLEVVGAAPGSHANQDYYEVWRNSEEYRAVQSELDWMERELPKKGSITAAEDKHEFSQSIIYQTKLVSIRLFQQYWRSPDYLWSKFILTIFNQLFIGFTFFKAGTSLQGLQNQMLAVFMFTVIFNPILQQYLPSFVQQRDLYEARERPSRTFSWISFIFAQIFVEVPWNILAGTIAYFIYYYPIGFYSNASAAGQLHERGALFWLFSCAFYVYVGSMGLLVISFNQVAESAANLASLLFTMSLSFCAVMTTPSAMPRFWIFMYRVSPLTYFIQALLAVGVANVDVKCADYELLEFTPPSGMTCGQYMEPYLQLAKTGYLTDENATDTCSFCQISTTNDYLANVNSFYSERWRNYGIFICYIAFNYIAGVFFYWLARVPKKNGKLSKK
# [1] = molecular target: Pdr5 V1372A, I685A double mutant (Saccharomyces cerevisiae, UniProt P33302, I685A/V1372A); assay: biochemical; set-up: species or system yeast
# Pdr5 V1372A, I685A double mutant, sequence (P33302 whole entry I685A/V1372A): as the sequence (P33302 whole entry G1371A) above, with I685A, A1371G, V1372A counted along it
# Pdr5 I685A = Pdr5 I685A (Saccharomyces cerevisiae, UniProt P33302, I685A); assay: biochemical; type: biochemical, yeast
# Pdr5 I685A, sequence (P33302 whole entry I685A): as the sequence (P33302 whole entry G1371A) above, with I685A, A1371G counted along it
# Pdr5 V1372A = Pdr5 V1372A (Saccharomyces cerevisiae, UniProt P33302, V1372A); assay: biochemical; type: biochemical, yeast
# Pdr5 V1372A, sequence (P33302 whole entry V1372A): as the sequence (P33302 whole entry G1371A) above, with A1371G, V1372A counted along it
# Pdr5 M1373A mutant = Pdr5 M1373A mutant (Saccharomyces cerevisiae, UniProt P33302, M1373A); assay: Whole-cell R6G transport against a concentration gradient; type: cell-based, yeast; settings: median; 90 min, 30 °C, Hepes-glucose buffer
# Pdr5 M1373A mutant, sequence (P33302 whole entry M1373A): as the sequence (P33302 whole entry G1371A) above, with A1371G, M1373A counted along it
# [2] = tested on: Pdr5 I685A, V1372A double mutant; assay: as above; type: cell-based, yeast
# Pdr5 F1369A mutant = Pdr5 F1369A mutant (Saccharomyces cerevisiae, UniProt P33302, F1369A); assay: as above; type: cell-based, yeast
# Pdr5 F1369A mutant, sequence (P33302 whole entry F1369A): as the sequence (P33302 whole entry G1371A) above, with F1369A, A1371G counted along it
# Pdr5 G1371A strain = Pdr5 G1371A strain (Saccharomyces cerevisiae, UniProt P33302, G1371A); assay: Whole-cell R6G transport against a concentration gradient; type: cell-based, yeast; settings: median; 90 min, 30 °C, Hepes-glucose buffer
# Pdr5 G1371A strain, sequence (P33302 whole entry G1371A): as the sequence (P33302 whole entry G1371A) above
# How it was run: (§1)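 Log-phase yeast grown in YPD at 30 °C, R-1 background with integrated PDR5 under its own promoter. 3 × 10^6 cells were incubated in 0.02 M Hepes with 1 mM glucose (pH 7.0) and 20 μM R6G at 30 °C for 90 min, then washed in cold glucose-free Hepes. Median retained fluorescence was read by flow cytometry from 10,000 cells, in arbitrary units; n ≥ 4.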
# F683L mutant strain [3] = assay: Relative drug resistance; type: cell-based, yeast; settings: n = 4
# F683L mutant strain [4] = settings: original characterization; cited from earlier work
# [5] = tested on: M1373T and A684S mutant strains; assay: Relative drug resistance; type: cell-based, yeast; settings: n = 4
# Pdr5 F683L mutant = assay: Accumulation of R6G prior to glucose-mediated efflux; type: cell-based, yeast; settings: 20 μM R6G, Hepes buffer, no glucose, 90 min
# ΔPdr5 strain = assay: Whole-cell R6G transport against a concentration gradient; type: cell-based, yeast; settings: median; 90 min, 30 °C, Hepes-glucose buffer
# Pdr5 WT control strain = Pdr5 WT control strain (Saccharomyces cerevisiae, UniProt P33302); assay: Whole-cell R6G transport against a concentration gradient; type: cell-based, yeast; settings: median; 90 min, 30 °C, Hepes-glucose buffer
# Pdr5 WT control strain, sequence (P33302 whole entry): as the sequence (P33302 whole entry G1371A) above, with A1371G counted along it
# How it was run: as §1
# Pdr5 WT, sequence (P33302 whole entry): as the sequence (P33302 whole entry G1371A) above, with A1371G counted along it
smiles,measurement,setting,value
CC(C)(C)C(=O)C(Oc1ccc(Cl)cc1)n1ccnc1 (stereo not shown) [climbazole],Resistance of V1372A mutant relative to WT,V1372A mutant strain,hypersensitive
same,Resistance of M1373A mutant,M1373A mutant strain,phenotypically indistinguishable from the ΔPdr5 control strain
same,Resistance of I685A mutant relative to WT,I685A mutant strain,hypersensitive
c1ccc(-c2ccc(C(c3ccccc3)n3ccnc3)cc2)cc1 (stereo not shown) [bifonazole],IC50,Pdr5 WT,2.86 µM
same,Sensitivity of G1371A ATPase to allosteric inhibition,Pdr5 G1371A,strikingly hypersensitive
same,IC50,[1],13 µM
same,IC50,Pdr5 I685A,2.58 µM
same,IC50 of single mutant I685A compared with WT,"Pdr5 I685A; ATPase inhibition, in words",not significantly different from the WT
same,IC50,Pdr5 V1372A,3.29 µM
same,IC50 of single mutant V1372A compared with WT,"Pdr5 V1372A; ATPase inhibition, in words",not significantly different from the WT
CC/C(=C(\c1ccccc1)c1ccc(OCCN(C)C)cc1)c1ccccc1 [tamoxifen],Resistance of V1372A mutant relative to WT,V1372A mutant strain,hyper-resistant
same,Resistance of I685A mutant relative to WT,I685A mutant strain,hypersensitive
"CC/N=c1\cc2oc3cc(NCC)c(C)cc3c(-c3ccccc3C(=O)OCC)c-2cc1C [R6G, rhodamine 6G]","Retained R6G fluorescence, M1373A mutant",Pdr5 M1373A mutant,4900 a.u.
same,Retained R6G in double mutant relative to WT strain,[2],twice
same,Retained fluorescence of F1369A mutant relative to WT control,Pdr5 F1369A mutant; against R6G gradient,~5 ×
same,"Retained R6G fluorescence, F1369A mutant","Pdr5 F1369A mutant; median, 90 min, 30 °C, Hepes-glucose buffer",1288 a.u.
same,"Retained R6G fluorescence, G1371A strain",Pdr5 G1371A strain,3093 a.u.
same,Rank of F683L mutant sensitivity among the four drugs,F683L mutant strain [3],most sensitive
same,Minimum inhibitory concentration of F683L mutant relative to WT value,F683L mutant strain [4],one-eighth
same,Sensitivity of M1373T and A684S mutants relative to WT,[5],indistinguishable from the WT
same,Fluorescence accumulated by F683L mutant relative to WT control,Pdr5 F683L mutant,about 3 ×
same,"Retained R6G fluorescence, ΔPdr5 strain",ΔPdr5 strain,5001 a.u.
same,"Retained R6G fluorescence, WT control strain",Pdr5 WT control strain,272.6 a.u.
OC(Cn1cncn1)(Cn1cncn1)c1ccc(F)cc1F [fluconazole],Sensitivity of F683L mutant,F683L mutant strain [4],hypersensitive
same,Sensitivity of M1373T and A684S mutants relative to WT,[5],quite hypersensitive
C/C=C/C/C=C/CCC(=O)[C@H]1O[C@H]1C(N)=O [cerulenin],Resistance of V1372A mutant relative to WT,V1372A mutant strain,hyper-resistant
same,Resistance of I685A mutant relative to WT,I685A mutant strain,hypersensitive
CC(=O)N1CCN(c2ccc(OCC3COC(Cn4ccnc4)(c4ccc(Cl)cc4Cl)O3)cc2)CC1 (stereo not shown) [ketoconazole],Rank of F683L mutant sensitivity among the four drugs,F683L mutant strain [3],least sensitive
same,Sensitivity of M1373T and A684S mutants relative to WT,[5],quite hypersensitive
C[C@@H]1C[C@@H]([C@H](O)CC2CC(=O)NC(=O)C2)C(=O)[C@@H](C)C1 [cycloheximide],Resistance of V1372A mutant relative to WT,V1372A mutant strain,hypersensitive
same,Sensitivity of F683L mutant,F683L mutant strain [4],hypersensitive
same,Sensitivity of M1373T and A684S mutants relative to WT,[5],mildly hypersensitive
same,Resistance of M1373A mutant,M1373A mutant strain,phenotypically indistinguishable from the ΔPdr5 control strain
same,Resistance of I685A mutant relative to WT,I685A mutant strain,mildly hyper-resistant
